Molecules are shown by their SMILES.

Data set [1] concerns the target T1, RALDH2 activity (ATRA synthesis) in living intact chick choroids (Gallus gallus, UniProt O93344).
T1 sequence (O93344 1-518): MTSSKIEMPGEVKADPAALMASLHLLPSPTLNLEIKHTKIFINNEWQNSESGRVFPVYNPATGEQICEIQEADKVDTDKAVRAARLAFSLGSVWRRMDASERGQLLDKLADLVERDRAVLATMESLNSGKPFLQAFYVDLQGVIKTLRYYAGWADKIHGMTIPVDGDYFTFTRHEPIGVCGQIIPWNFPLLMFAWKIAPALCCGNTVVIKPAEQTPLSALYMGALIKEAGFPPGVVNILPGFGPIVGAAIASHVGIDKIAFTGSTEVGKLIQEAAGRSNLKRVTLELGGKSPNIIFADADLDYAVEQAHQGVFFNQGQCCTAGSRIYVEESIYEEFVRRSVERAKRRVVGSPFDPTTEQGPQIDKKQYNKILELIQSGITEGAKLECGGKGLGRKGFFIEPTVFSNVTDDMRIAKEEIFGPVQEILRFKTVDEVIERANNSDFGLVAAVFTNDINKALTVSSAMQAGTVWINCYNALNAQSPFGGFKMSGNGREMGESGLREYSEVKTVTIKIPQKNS
Put plainly: RALDH2 activity after incubation of living, intact choroids in organ culture. The data set is classed as cell-based. The settings on record: organ culture 24 hrs. The method, boiled down: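 Choroids from 4-day recovering or contralateral control eyes of male White Leghorn chicks (8 mm posterior punch) were cultured one per well in N2 medium with test compound (methods: 0.01–5 μM; legend: 0.01–10 μM) or DMSO for 24 hrs at 37°C, 5% CO2. Cytosol (100,000g, 1 hr) was incubated with NAD+ and 25 μM all-trans-retinaldehyde for 30 min at 37°C, with methanol stop and HPLC quantification of ATRA.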

For data set [2], the target named is T2, recombinant chicken RALDH2 (Gallus gallus, UniProt O93344).
T2 sequence (O93344 1-518): T1 sequence (O93344 1-518)
The experiment in a line: Fluorescence-based NADH assay of RALDH activity with retinaldehyde as substrate. In kind it is biochemical.

The target in data set [3] is T3, recombinant human mitochondrial ALDH2 (hALDH2) (Homo sapiens, UniProt P05091).
T3 sequence (P05091 18-517): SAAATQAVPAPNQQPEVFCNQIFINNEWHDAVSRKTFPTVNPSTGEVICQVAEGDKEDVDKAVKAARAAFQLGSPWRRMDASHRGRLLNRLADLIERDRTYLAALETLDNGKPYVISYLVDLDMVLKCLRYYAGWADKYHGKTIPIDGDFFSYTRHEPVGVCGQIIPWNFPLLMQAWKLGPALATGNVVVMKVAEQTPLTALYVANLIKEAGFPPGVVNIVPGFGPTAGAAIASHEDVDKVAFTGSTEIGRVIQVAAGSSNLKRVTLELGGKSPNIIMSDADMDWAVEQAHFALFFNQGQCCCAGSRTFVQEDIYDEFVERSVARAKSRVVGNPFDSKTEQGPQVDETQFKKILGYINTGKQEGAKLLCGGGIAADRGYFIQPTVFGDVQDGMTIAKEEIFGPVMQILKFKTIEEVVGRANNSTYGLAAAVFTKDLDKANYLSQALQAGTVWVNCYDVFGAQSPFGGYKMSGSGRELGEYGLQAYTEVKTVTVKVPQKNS
The data set is classed as biochemical. The settings on record: read-out: KI (Morrison); Morrison equation; ALDH2 4.43 μM. In outline:
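Cobalt-purified recombinant hALDH2 (4.5 μM in Hepes pH 8.5/KCl/EDTA dialysis buffer plus 1 mM TCEP) in 20 mM Hepes pH 8.3, 150 mM KCl, 1 mM EDTA, 2 mM DTT, 5 mM propionaldehyde, 25°C. Pre-incubation 20 min–1 hr with test compound (1–100 μM final) or DMSO; NAD+ (5 mM final) started reaction; NADH at 340 nm for 5 min. KI by Morrison equation; triplicates, 3–5 experiments.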

Data set [4] addresses T4, RALDH2 activity in chick choroid cytosol fractions (Gallus gallus, UniProt O93344).
T4 sequence (O93344 1-518): T1 sequence (O93344 1-518)
In kind it is biochemical. In outline: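 Choroidal cytosol from control and 4-day recovering chick eyes was pre-incubated 20 min at 37°C with test compound (0–6 μM) or DMSO. Reaction was started with NAD+ (4 mM) and all-trans-retinaldehyde (25 μM), run 30 min at 37°C under dim red light, stopped with ice and methanol. ATRA was quantified by HPLC.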

Data set [5] is described as follows: Stability of DAR on storage and under assay conditions. The data set is classed as physicochemical.

For the compound `O=C(NCCCCCCCCNC(=O)C(Cl)Cl)C(Cl)Cl` [WIN 18446, reference compound], the “effect on ATRA synthesis in living, intact choroids from control eyes” value in data set [1] is on record as “no significant effect”.
On to `CC1=C(/C=C/C(C)=C/C=C/C(C)=C/C(=O)C(Cl)Cl)C(C)(C)CCC1` [DAR, (3E,5E,7E,9E)-1,1-dichloro-4,8-dimethyl-10-(2,6,6-trimethylcyclohex-1-en-1-yl)deca-3,5,7,9-tetraen-2-one], for which the “Protection of RALDH2 activity by all-trans-retinaldehyde in the pre-incubation” value in data set [2] (250 nM DAR + 250 μM RAL) is listed as “No protection”. In data set [2] (DAR 150 nM, RALDH2 46 – 91 nM), the “RALDH2 activity at enzyme concentrations below the DAR concentration” value is given as “completely inhibited”. In data set [3], the inhibition constant (Ki) was above 100 µM. Moreover, the half-inhibitory concentration (IC50) in data set [4] was 0.0207 µM. Moreover, in data set [4] (0.10 – 6 μM DAR, 20 min pre-incubation at 37°C, control eyes, vs vehicle), the “inhibition of RALDH2 activity in control choroid lysates” value is recorded as 92 – 99%. Further, the “effect on ATRA synthesis in living, intact choroids from control eyes” value in data set [1] was “no significant effect”. For the same compound, in data set [5] (ambient light), the light stability entry was “prone to photoisomerization”. In addition, in data set [5] (dark, 25°C and 37°C), the “stability under assay conditions” value was “at least three days”. Moreover, the storage stability result in data set [5] (stored in the dark and at −80°) is given as “at least three months”.

For the origin of these results see paper PMC6331054 (Bioorganic & medicinal chemistry, 2018).
